Screens deposited in PubChem BioAssay by Johns Hopkins Ion Channel Center.
Sampled rows, rich in hits. Any-hit rate of the full collection: about 3.5%.
MrgX1 PAM – human MrgX1 positive allosteric modulation, primary screen | AID 588675 | actives 0.63% (n = 310,000) | MrgX1-HEK293, Fluo-4 calcium flux, FDSS; active compounds read high | Q96LB2 | B-score at 10 µM;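 active = plate-corrected calcium response at least 3 library SD above typical, normal starting fluorescence, not activating the receptor alone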;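 note: compound read alongside a low EC10 to EC30 dose of BAM8-22 agonist; peak minus trough fluorescence over baseline measured at the second addition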
Target sequence (Q96LB2 whole entry, looked up): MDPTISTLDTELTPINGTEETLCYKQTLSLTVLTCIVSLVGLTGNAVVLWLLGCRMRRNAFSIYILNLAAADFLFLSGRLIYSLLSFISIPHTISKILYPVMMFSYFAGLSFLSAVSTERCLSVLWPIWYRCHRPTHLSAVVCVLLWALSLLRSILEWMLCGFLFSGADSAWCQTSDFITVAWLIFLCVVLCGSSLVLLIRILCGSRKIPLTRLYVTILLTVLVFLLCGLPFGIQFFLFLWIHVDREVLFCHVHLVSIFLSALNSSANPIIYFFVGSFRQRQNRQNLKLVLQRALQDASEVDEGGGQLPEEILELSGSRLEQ
MrgX1 antag – antagonists of human MrgX1 receptor | Q96LB2 | MRGX1-HEK293 calcium flux, Fluo-4, BAM8-22 antagonism; active compounds read low | B-score at 10 µM | actives 1.3% (n = 310,000) | AID 588676;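 active = calcium-response B-score plate-corrected more than 3 library SD below zero, starting fluorescence within 5 deviations, no agonist response on first addition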;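 note: peak minus trough fluorescence over baseline after final BAM8-22 challenge near maximal dose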
RGS4 block – inhibitors of human RGS4; actives 0.45% (n = 310,000); B-score at 10 µM; HEK293 M3R/RGS4 inducible, Fluo-4 calcium flux; active compounds read high; triggered by carbachol at its EC20; P49798;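 active = B-score, a plate-corrected calcium signal, over three deviations above library mean, with baseline fluorescence within five deviations of library mean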;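 note: RGS4 expression induced by doxycycline in cells with stable M3 receptor; B-score is computed from the integrated fluorescence ratio over baseline after carbachol; higher B-score means a larger calcium signal and so more RGS4 inhibition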
Target sequence (P49798 whole entry, looked up): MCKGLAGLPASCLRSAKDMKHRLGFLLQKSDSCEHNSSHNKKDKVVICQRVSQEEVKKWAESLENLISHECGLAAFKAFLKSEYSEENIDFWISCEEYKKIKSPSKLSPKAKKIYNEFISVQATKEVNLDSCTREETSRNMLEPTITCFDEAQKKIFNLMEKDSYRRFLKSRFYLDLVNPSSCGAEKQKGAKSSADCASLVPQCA
MrgX1 ag – activates human MrgX1 receptor signaling; Q96LB2; MrgX1-HEK293 cells, Fluo-4 calcium fluorescence, agonist mode; active compounds read high; B-score at 10 µM; actives 0.44% (n = 310,000);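 active = calcium response B-score plate-corrected fluorescence ratio at least 3 library SD, with starting fluorescence B-score inside 5 SD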
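Test system: HEK293 cells stably expressing human MrgX1 receptor; amount: 15,000 cells per well; doses: compound delivered in addition one of three; times: overnight plating before 1 h dye loading; detection: Fluo-4 NW calcium-flux fluorescence, kinetic read; read-out basis: B-scored fluorescence response ratio; controls: positive and negative controls per plate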
RGS4 pot – potentiators or activators of RGS4 | HEK293 M3R/inducible RGS4, carbachol calcium flux Fluo4; active compounds read low | B-score at 10 µM | actives 0.92% (n = 310,000) | AID 463111;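 active = B-score of the integrated calcium signal more than 4 SD below the library mean, with starting fluorescence not abnormally high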;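 note: negative B-score means reduced calcium response which marks RGS4 activation or potentiation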
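Detection: kinetic calcium fluorescence imaging with Fluo4-AM dye, 2 µM / Material: HEK293 cells with stable M3R and inducible RGS4 / Schedule: recording 10 s baseline at 1 Hz, 100 s post-agonist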
MrgX1 ant reconf – human MrgX1 receptor antagonism, re-confirmation screen; shares compounds with MrgX1 antag; actives 19% (n = 2,300); MrgX1-HEK293, BAM8-22 calcium flux, Fluo-4; active compounds read low; remaining BAM8-22 calcium response % of control (active compounds read low), % at 10 µM;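 active = remaining agonist calcium response no higher than 100% minus 3 SD of agonist-only control wells, with starting fluorescence near control levels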;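 note: agonist BAM8-22 given at a near maximal EC90 to ECmax level; peak minus minimum fluorescence divided by baseline after agonist addition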
HEK293 Ca flux – counter-screen for MrgX1 antagonists: effect in parental HEK293 cells | fluorescence ratio F(max-min)/F0 at 10 µM | Fluo-4 calcium fluorescence, FDSS | actives 2% (n = 4,000) | shares compounds with MrgX1 antag;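 active = duplicate-averaged calcium fluorescence ratio at least three times the standard deviation of buffer wells, a nonspecific response in parental cells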
HEK293 Ca counter – MrgX1 allosteric activator counter-screen hit in parental HEK293 cells. fluorescence ratio F(max-min)/F0 at 10 µM. parental HEK293 calcium flux, Fluo-4 fluorescence ratio; active compounds read high. AID 624114. shares compounds with MrgX1 antag. actives 0.4% (n = 4,000);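 active = calcium fluorescence ratio, averaged over duplicates, at least 3 SD of the buffer-well ratio, meaning a nonspecific response in receptor-free cells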;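 note: untransfected parental HEK293 lacking MrgX1 used as counterscreen for MrgX1 allosteric activators; fluorescence change taken during the second addition on a kinetic imager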
HEK293 Ca cntr2 – activity in parental HEK293 cells lacking MrgX1 receptor; AID 624115; shares compounds with MrgX1 antag; fluorescence ratio F(max-min)/F0 at 10 µM; actives 8.7% (n = 4,000); Fluo-4 calcium fluorescence (FDSS); active compounds read high;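 active = calcium fluorescence ratio at least three times the spread of buffer wells, meaning a non-specific response in parental cells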
Starred values were filed as active, the others as inactive; i = inactive; · = not tested or not shown; ! = not confirmed by another sample.

SMILES	MrgX1 PAM	MrgX1 antag	RGS4 block	MrgX1 ag	RGS4 pot	MrgX1 ant reconf	HEK293 Ca flux	HEK293 Ca counter	HEK293 Ca cntr2
COc1ccc(C(C)=O)cc1COC(=O)c1cc2ccccc2cc1O	i	i	i	i	i	·	·	·	·
CS(=O)(=O)n1nc(NCc2cccs2)nc1NCc1cccs1	i	i	i	i	i	·	·	·	·
O=C(Nc1cccc(F)c1)Nc1cccc(Cl)c1	i	-5.1*	i	i	i	65%*	i	i	i
COc1ccc(S(=O)(=O)N2CCC3(CC2)OCCN3S(=O)(=O)c2ccc(C)cc2)cc1OC	i	-6.6*	i	i	i	i	i	i	i
CCOC(=O)Nc1ccc2c(COC(=O)c3ccccc3O)cc(=O)oc2c1	i	i	i	i	i	·	·	·	·
COc1ccc(OC)c(N(CC(=O)N2CCCCC2)S(=O)(=O)c2ccc(OC)c(OC)c2)c1	i	i	i	i	i	·	·	·	·
COc1ccc(-c2cc(-c3ccccc3)nc(-c3ccc4c(c3)NC(=O)CO4)c2)cc1	i	-5.9*	i	i	i	i	i	i	i
COCCCNC(=S)N1CCN(c2nc(C)nc3sc4c(c23)CCCC4)CC1	i	-6.6*	i	i	i	i	i	i	i
O=C(NCc1nnc(SCC(=O)N2CCCCC2)o1)c1c(F)cccc1Cl	i	i	i	i	i	·	·	·	·
COc1cc(F)ccc1S(=O)(=O)N1CCN(C23CC4CC(CC(C4)C2)C3)CC1	i	i	i	i	i	·	·	·	·
CCN(CC(=O)Nc1ccc(NC(C)=O)cc1)C(=O)c1ccc2ccccc2c1	i	-5.1*	i	i	i	i	i	i	i
CCc1ccc(C(=O)COC(=O)CNC(=O)c2cccs2)cc1	i	-6.2*	i	i	i	i	i	i	i
COC(=O)c1ccccc1NC(=O)c1ccc2c(c1)OCCCO2	i	-10*	i	i	i	i	i	i	i
COc1ccc(/C=C2\CCCC(C(=O)C(F)(F)F)=C2O)cc1	i	i	i	i	i	·	·	·	·
O=C(COC(=O)C1CC(=O)N(c2ccccc2)C1)c1ccccc1 (stereo not drawn)	i	i	i	i	i	·	·	·	·
COc1ccc(-c2cn3c(C)c(C(=O)Nc4cccc(C)n4)sc3n2)cc1	i	-5.3*	i	i	i	82%*	i	i	i
Cn1ccs/c1=N\S(=O)(=O)c1ccc(F)cc1	i	-5*	i	i	i	i	i	i	i
Cc1ccc(NC(=O)C2CC(=O)NC(N3CCCCC3)=N2)cc1Cl (stereo not drawn)	i	i	i	i	i	·	·	·	·
Cc1ccc(NC(=O)Cc2c(Cl)cccc2Cl)cc1S(=O)(=O)N(C)C	i	-19*	i	i	i	i	i	i	i
CNC(=O)c1c(NC(=O)c2ccc(S(=O)(=O)N3CCCc4ccccc43)cc2)sc2c1CCN(C)C2	i	-5.5*	i	i	i	i	0.66*	i	49*
OCCC1CN(C/C=C/c2ccco2)CCN1Cc1ccccc1 (stereo not drawn)	i	-5.2*	i	i	i	i	i	i	i
O=C(O)c1ccc(CNCc2ccc(Cl)cc2Cl)cc1	i	-5*	i	i	i	i	i	i	i
Cc1nnc(NC(=O)c2ccc(S(=O)(=O)N3CC(C)OC(C)C3)cc2)o1 (stereo not drawn)	i	i	i	i	i	·	·	·	·
COc1cc(OC)cc(C(=O)NCCn2ccc3ccccc32)c1	i	i	i	i	i	·	·	·	·
NC(=O)c1ccsc1NC(=O)CCS(=O)(=O)c1ccc(F)cc1	i	-5.9*	i	i	i	80%*	i	i	i
SMILES	MrgX1 PAM	MrgX1 antag	RGS4 block	MrgX1 ag	RGS4 pot	MrgX1 ant reconf	HEK293 Ca flux	HEK293 Ca counter	HEK293 Ca cntr2
COc1ccc(CN2CN=C(Nc3nc4ccccc4s3)NC2)cc1	i	-7.5*	i	i	i	57%*	i	i	i
COc1cc(-c2nnc(-c3ccccc3)o2)cc(OC)c1OC	i	-4.9*	i	i	i	i	i	i	i
COc1ccccc1-c1cc(C(F)(F)F)nc(S(C)(=O)=O)n1	i	i	i	i	i	·	·	·	·
Cc1ccc(-n2nc3c(=O)n(CC(=O)NCc4ccccn4)nc(C)c3c2C)cc1	i	i	i	i	i	·	·	·	·
Cc1[nH]c2ccccc2c1C(=O)CN1CCC(C(N)=O)(N2CCCCC2)CC1	i	-5.8*	i	i	i	i	i	i	i
COc1ccc(Cc2nnc(NC(=O)c3cccc([N+](=O)[O-])c3C)s2)cc1	i	i	i	i	i	·	·	·	·
O=C(Cn1cc2c(n1)CCCC2)N1CCc2ccccc21	i	-7.1*	i	i	i	i	i	i	i
COc1ccc(NC(=O)Cc2coc3ccc4ccccc4c23)cc1S(=O)(=O)N1CCOCC1	i	-6.7*	i	i	i	i	i	i	i
Cc1ccc(CNC(=O)C(=O)NCC2OCCN2S(=O)(=O)c2ccc(C)cc2)cc1 (stereo not drawn)	i	i	i	i	i	·	·	·	·
Cc1nc(Cl)c(C(=O)NC(C)(C)C)c(C)c1Cl	i	-9.4*	i	i	i	i	i	i	i
CC(C)(C)CC(=O)Nc1cc2c3c(c1)CCC(=O)N3CCC2	i	-4.9*	i	i	i	i	i	i	i
Nc1nonc1-c1nc2ccccc2n1CC(=O)N1CCCCC1	i	-5.4*	i	i	i	i	i	i	i
Cc1cc(-c2nnc(SCC(=O)Nc3ccc(F)c(F)c3)n2N)n[nH]1	i	i	i	i	i	·	·	·	·
COc1ccccc1/C=C/C(C)=O	i	i	i	i	i	·	·	·	·
